High-throughput results from PubChem.
Only some compounds are listed: those with a hit (about 6.4% of all), similar ones and a draw of the others.
H69AR growth 86K – growth inhibitors of human H69AR lung tumor cells; H69AR lung tumor viability, ATP luminescence, 72 h; stronger effect = lower value; viability, % at 10 µM; hit rate 6% among 85,000;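 active = viability at or below 40%; inactive = viability above 40%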;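 note: multidrug resistant small cell line overexpressing MRP-1 efflux transporter; 100% = mean luminescence of untreated control wells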
E coli WT exp – E. coli BW25113 growth inhibition, expanded screen; OD600 absorbance; growth inhibition, % at 100 µM; hit rate 0.15% among 98,000; AID 710;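 active = growth inhibition above about 50% at one test dose, limit read from the data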;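 note: growth measured after 20 h incubation at 37 °C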
Fibroblast inh – blocks proliferation of human lung fibroblasts. viability, % at 10 µM. hit rate 1.1% among 85,000. LL 47 human lung fibroblast viability, ATP luminescence; stronger effect = lower value;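 active = viability at or below 50% in the single dose screen; inactive = viability above 50%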;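 note: compound exposure lasted 72 h before the ATP readout; 100% = median luminescence of untreated cell-only wells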
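test system = LL 47 human lung fibroblasts | amount = 1,150 fibroblasts seeded per well | medium = 15% FBS in IMEM | times = overnight cell rest, 72 h compound treatment at 37 °C | measured by = CellTiter-Glo luminescence measuring cellular ATP | read-out = viability percentage against median untreated-cell control | benchmarks = cell-only wells, no compound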
HUVEC inhibit – inhibitors of human endothelial cell proliferation; AID 648; hit rate 1.1% among 86,000; HUVEC proliferation, CellTiter-Glo luminescence, 72 h; stronger effect = lower value; viability, % at 10 µM (by protocol);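 active = viability at or below 30%; inactive = viability above 30%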;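 note: 100% = median luminescence of DMSO-only cell control wells on each plate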
tolC growth inh – blocks growth of E. coli BW25113 tolC mutant; OD615; growth inhibition, % at 10 µM (by protocol); hit rate 2.2% among 65,000;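 active = growth inhibition at or above a cutoff equal to the mean over every tested compound plus 3 SD, cut at about 60% in these data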;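 note: growth measured after 20 h incubation at 37 °C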
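Test system: tolC-deleted E. coli BW25113; medium: LB with kanamycin 50 µg/mL; compound: single-point testing at 10 µM; incubation: 20 h compound exposure of bacteria at 37 °C; signal: OD at 615 nm; evaluation: growth inhibition in percent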
Jurkat tox 60K – reduces viability or proliferation of Jurkat cells. AID 463. inhibition, % at 4 µM. Jurkat E6.1 viability, ATP luminescence, 48 h. hit rate 1.2% among 56,000;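 active = inhibition above the mean inhibition of all tested compounds plus 3 SD, cut at about 28% in these data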
The depositor's hits bear a star; . = no result given.

SMILES	H69AR growth 86K	E coli WT exp	Fibroblast inh	HUVEC inhibit	tolC growth inh	Jurkat tox 60K
O=C(Nc1nc(-c2ccccc2)cs1)C1CCCN(S(=O)(=O)c2cccc([N+](=O)[O-])c2)C1 (stereo not drawn)	.	0	.	.	.	.
CCOC(=O)Cc1c(C)nc2c(-c3ccc(Cl)cc3)c[nH]n2c1=O	23*	21	.	57	99*	-6
COc1ccc(-c2cn3c(C)c(C(=O)Nc4cc(NC(C)=O)ccc4OC)sc3n2)cc1	93	-11	80	65	1	48*
CCOC(=O)/C(C#N)=C\c1ccc(OCC(=O)Nc2ccc(C)cc2C)c(OC)c1	.	3	.	.	.	.
O=C(c1ccc(F)cc1)C(CN1CCOCC1)c1ccccc1 (stereo not drawn)	91	28	25*	51	22	80*
CCN1C(=O)C(O)(CC(=O)c2ccccn2)c2ccccc21 (stereo not drawn)	61	-1	89	89	.	.
Cc1ccc(C)c2[nH]c(=O)c(CN(Cc3ccco3)S(=O)(=O)c3ccc4c(c3)OCCO4)cc12	81	-15	95	64	-5	0
Cc1ccc2c(c1)c1cccc3c1n2CCN3CCC(N)=O	95	17	86	21*	11	4
CCOC(=O)c1c(NC(=O)COc2ncnc3sccc23)sc2c1CCC2	55	-8	81	20*	-4	9
CCOc1ccc(NS(=O)(=O)c2ccc(OCC(=O)N3CCCC3)cc2)cc1	100	-4	92	77	-4	-5
O=c1cc(-c2ccccc2)[nH]c2ccccc12	31*	17	57	53	2	93*
COc1ccc(-n2c(=S)[nH]c3cc(C(=O)NCc4ccco4)ccc3c2=O)cc1OC	81	-17	97	102	-6	-2
CC(=O)N1c2ccccc2N(Cc2ccc(C)cc2C)C(=O)C1(C)C	23*	10	46*	50	22	95*
O=C(CSc1nnc(-c2ccco2)n1-c1ccccc1)N1CCc2ccccc21	78	.	102	88	-7	4
O=C(Oc1cccc(Nc2ncnc3ccccc23)c1)c1ccccc1Cl	.	-20	.	.	.	.
COc1ccccc1C(=O)Nc1cc(-c2nn3c(C)nnc3s2)ccc1C	.	.	.	.	0	-1
O=C(COc1ccc(Cl)cc1Cl)NCc1ccncc1	27*	6	.	105	3	4
Clc1ccc(-c2nc(NCCN3CCOCC3)c3ccccc3n2)cc1	86	0	89	9.6*	8	6
CCOC(=O)c1ccc(NC(=O)CSc2nnc(Cn3c(=O)sc4ccccc43)n2C)cc1	16*	-5	95	65	8	1
COc1cccc(-c2ccc(C#N)c(OC(=O)c3ccc(Cl)cc3)n2)c1	8.9*	-16	99	88	.	.
Cc1ccc(-c2cc(C(=O)Nc3cccnc3)c3ccccc3n2)o1	60	-3	103	82	19	2
O=C(C1CCCN(S(=O)(=O)c2cccc3cccnc23)C1)N1CCc2ccccc21 (stereo not drawn)	58	1	89	86	11	6
Cc1cc(C)cc(Nc2cc(=O)n(C3CCCCC3)c(=O)[nH]2)c1	39*	-14	89	73	83*	7
COc1ccc(N2CC(C)Cn3c2nc2c3c(=O)[nH]c(=O)n2C)cc1 (stereo not drawn)	71	5	93	102	-19	5
COc1ccc2c(=O)c3c(=O)n(Cc4ccco4)c(-c4ccccc4)nc3oc2c1	82	-12	101	100	14	-5
SMILES	H69AR growth 86K	E coli WT exp	Fibroblast inh	HUVEC inhibit	tolC growth inh	Jurkat tox 60K
COC(=O)c1ccc(-c2nc3ccc(C)cc3o2)cc1	26*	1	97	66	-13	10
Cc1cccc(C)c1NS(=O)(=O)c1ccc(F)cc1	104	5	107	86	4	-2
CCn1ncc(C2=NOC(C(=O)NCc3ccc(OC)cc3)C2)c1C (stereo not drawn)	21*	-7	103	64	-5	39*
CCC(=O)Nc1c(C#N)c2nc3ccccc3nc2n1C1CCCCC1	85	3	94	98	12	.
CCOc1ccc(NC(=O)CN2CCN(CC(=O)c3ccc(OCC)cc3)CC2)cc1	86	6	91	98	-1	5
CCCCCn1c(=N)n(CC(O)COc2ccccc2OC)c2ccccc21 (stereo not drawn)	.	16	.	.	15	12
CC1(C)CC(=O)C(C(C#Cc2ccccc2)C2=C(O)CC(C)(C)CC2=O)=C(O)C1	29*	7	83	82	.	.
